Data from ChEMBL document CHEMBL1153554, “Mechanisms by which the G333D mutation in human immunodeficiency virus type 1 Reverse transcriptase facilitates dual resistance to zidovudine and lamivudine” (Antimicrob Agents Chemother, 2008).
Active and inactive are the calls of the source. The rule behind the calls is not given here.

Legend:
[1] = test system: Human immunodeficiency virus type 1 reverse transcriptase (Human immunodeficiency virus 1), Q72547 [M41L,L210W,T215Y]; assay: Binding affinity to 200 nM HIV1 LAI reverse transcriptase M41L/L210W/T215Y mutant assessed as ATP-mediated excision of zidovudine-monophosphate from chain terminated DNA/DNA template/primer duplex at 100 uM
Procedure, shortened: (§1)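 Primer P20 (5′-³²P) on DNA template T57 was chain-terminated with WT RT and 100 μM AZT-TP (30 min, 37°C), gel-purified and reannealed. 200 nM active-site RT with 20 nM terminated T/P in 50 mM Tris-HCl pH 8.0, 50 mM KCl. Started with 3.0 mM ATP, 10 mM MgCl₂, 1 μM TTP and 5 μM ddCTP. Timed aliquots were run on 7 M urea-16% PAGE and phosphorimaged.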

[2] = molecular target: Human immunodeficiency virus type 1 reverse transcriptase (Human immunodeficiency virus 1) (UniProt Q72547); assay: Binding affinity to wild type HIV1 LAI reverse transcriptase assessed as ATP-mediated excision of zidovudine-monophosphate from chain terminated RNA/DNA template/primer duplex
Procedure, shortened: (§2)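 The AZT-MP-terminated ³²P-P20 primer was annealed to a 35-nt RNA template (T35). 200 nM active-site RT with 20 nM T/P in 50 mM Tris-HCl pH 8.0, 50 mM KCl. Started with 3.0 mM ATP and 10 mM MgCl₂. Timed aliquots were quenched and separated on denaturing urea-PAGE, then phosphorimaged.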

[3] = test system: Human immunodeficiency virus 1; assay: (§3) Selectivity ratio of Kd for excision of zidovudine-monophosphate terminated DNA/DNA template/primer duplex chain in HIV1 LAI reverse transcriptase M41L/L210W/T215Y/K65R mutant to Kd for excision of zidovudine-monophosphate terminated DNA/DNA template/primer duplex chain in wild type HIV1 LAI reverse transcriptase by gel shift mobility assay
[4] = test system: Human immunodeficiency virus type 1 reverse transcriptase (Human immunodeficiency virus 1), Q72547 [M41L,L210W,T215Y]; assay: Binding affinity to HIV1 LAI reverse transcriptase M41L/L210W/T215Y mutant assessed as ATP-mediated excision of zidovudine-monophosphate from chain terminated RNA/DNA template/primer duplex; procedure, shortened: as §2
[5] = molecular target: T1, Human immunodeficiency virus type 1 reverse transcriptase (Human immunodeficiency virus 1, UniProt Q72547); assay: Binding affinity to wild type HIV1 LAI reverse transcriptase assessed as ATP-mediated excision of zidovudine-monophosphate terminated DNA/DNA template/primer duplex chain at 100 uM by gel shift mobility assay
Procedure, shortened: (§4)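 Native 4% PAGE in Tris-acetate pH 8.0 with 1 mM EDTA, 30 min at 100 V, room temperature. The shifted band was taken as a 1:1 RT-T/P complex to give Kd. Mean ± SD of three experiments.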

[6] = test system: Human immunodeficiency virus type 1 reverse transcriptase (Human immunodeficiency virus 1), Q72547 [M184V]; assay: Binding affinity to 200 nM HIV1 LAI reverse transcriptase M184V mutant assessed as ATP-mediated excision of zidovudine-monophosphate from chain terminated DNA/DNA template/primer duplex at 100 uM; procedure, shortened: as §1
[7] = test system: Human immunodeficiency virus type 1 reverse transcriptase (Human immunodeficiency virus 1), Q72547 [M41L,L210W,T215Y,M184V]; assay: Binding affinity to 200 nM HIV1 LAI reverse transcriptase M41L/L210W/T215Y/M184V mutant assessed as ATP-mediated excision of zidovudine-monophosphate from chain terminated DNA/DNA template/primer duplex at 100 uM; procedure, shortened: as §1
[8] = Binding affinity to HIV1 LAI reverse transcriptase M41L/L210W/T215Y/K65R/G333D mutant assessed as ATP-mediated excision of zidovudine-monophosphate terminated DNA/DNA template/primer duplex chain at 100 uM by gel shift mobility assay; parameters: species or system Human immunodeficiency virus 1; procedure, shortened: as §4
[9] = test system: Human immunodeficiency virus 1; assay: as §3, with “M184V” for “M41L/L210W/T215Y/K65R”
[10] = test system: Human immunodeficiency virus 1; assay: as §3, with “zidovudine-monophosphate from chain” for “zidovudine-monophosphate”, “duplex” for “duplex chain”, “M41L/L210W/T215Y/K65R/G333D” for “M41L/L210W/T215Y/K65R”
[11] = molecular target: T2, Human immunodeficiency virus type 1 reverse transcriptase (Human immunodeficiency virus 1, UniProt Q72547, L210W/M41L/T215Y); assay: Binding affinity to HIV1 LAI reverse transcriptase M41L/L210W/T215Y mutant assessed as ATP-mediated excision of zidovudine-monophosphate terminated DNA/DNA template/primer duplex chain at 100 uM by gel shift mobility assay; procedure, shortened: as §4
[12] = test system: Human immunodeficiency virus 1; assay: as §3, with “M41L/L210W/T215Y/M184V” for “M41L/L210W/T215Y/K65R”
[13] = test system: Human immunodeficiency virus type 1 reverse transcriptase (Human immunodeficiency virus 1), Q72547 [M41L,L210W,T215Y,M184V]; assay: Binding affinity to HIV1 LAI reverse transcriptase M41L/L210W/T215Y/M184V mutant assessed as ATP-mediated excision of zidovudine-monophosphate from chain terminated RNA/DNA template/primer duplex; procedure, shortened: as §2
[14] = test system: Human immunodeficiency virus 1; assay: Selectivity ratio of Kd for excision of zidovudine-monophosphate from chain terminated DNA/DNA template/primer duplex in 200 nM HIV1 LAI reverse transcriptase M41L/L210W/T215Y mutant to Kd for excision of zidovudine-monophosphate from chain terminated DNA/DNA template/primer duplex in 200 nM HIV1 LAI reverse transcriptase M184V mutant by gel shift mobility assay
[15] = test system: Human immunodeficiency virus 1; assay: Binding affinity to HIV1 LAI reverse transcriptase M41L/L210W/T215Y/M184V/G333D mutant assessed as ATP-mediated excision of zidovudine-monophosphate from chain terminated RNA/DNA template/primer duplex; procedure, shortened: as §2
[16] = test system: Human immunodeficiency virus 1; assay: as §3, with “M41L/L210W/T215Y” for “M41L/L210W/T215Y/K65R”
[17] = test system: Human immunodeficiency virus type 1 reverse transcriptase (Human immunodeficiency virus 1), Q72547 [M184V]; assay: Binding affinity to HIV1 LAI reverse transcriptase M184V mutant assessed as ATP-mediated excision of zidovudine-monophosphate from chain terminated RNA/DNA template/primer duplex at 100 uM; procedure, shortened: as §2
[18] = molecular target: T3, Human immunodeficiency virus type 1 reverse transcriptase (Human immunodeficiency virus 1, UniProt Q72547, M184V); assay: Binding affinity to HIV1 LAI reverse transcriptase M184V mutant assessed as ATP-mediated excision of zidovudine-monophosphate terminated DNA/DNA template/primer duplex chain at 100 uM by gel shift mobility assay; procedure, shortened: as §4
[19] = molecular target: Human immunodeficiency virus type 1 reverse transcriptase (Human immunodeficiency virus 1, UniProt Q72547, K65R/L210W/M41L/T215Y); assay: Binding affinity to HIV1 LAI reverse transcriptase M41L/L210W/T215Y/K65R mutant assessed as ATP-mediated excision of zidovudine-monophosphate terminated DNA/DNA template/primer duplex chain at 100 uM by gel shift mobility assay; procedure, shortened: as §4
[20] = test system: Human immunodeficiency virus 1; assay: as §3, with “M41L/L210W/T215Y/M184V/G333D” for “M41L/L210W/T215Y/K65R”
[21] = test system: Human immunodeficiency virus 1; assay: Selectivity ratio of Kd for excision of zidovudine-monophosphate from chain terminated DNA/DNA template/primer duplex in 200 nM HIV1 LAI reverse transcriptase M41L/L210W/T215Y mutant to Kd for excision of zidovudine-monophosphate from chain terminated DNA/DNA template/primer duplex in 200 nM wild type HIV1 LAI reverse transcriptase by gel shift mobility assay
[22] = molecular target: T4, Human immunodeficiency virus type 1 reverse transcriptase (Human immunodeficiency virus 1, UniProt Q72547, L210W/M184V/M41L/T215Y); assay: Binding affinity to HIV1 LAI reverse transcriptase M41L/L210W/T215Y/M184V mutant assessed as ATP-mediated excision of zidovudine-monophosphate terminated DNA/DNA template/primer duplex chain at 100 uM by gel shift mobility assay; procedure, shortened: as §4
[23] = molecular target: Human immunodeficiency virus type 1 reverse transcriptase (Human immunodeficiency virus 1) (UniProt Q72547); assay: Binding affinity to 200 nM wild type HIV1 LAI reverse transcriptase assessed as ATP-mediated excision of zidovudine-monophosphate from chain terminated DNA/DNA template/primer duplex at 100 uM; procedure, shortened: as §1
[24] = test system: Human immunodeficiency virus 1; assay: Binding affinity to 200 nM HIV1 LAI reverse transcriptase M41L/L210W/T215Y/M184V/G333D mutant assessed as ATP-mediated excision of zidovudine-monophosphate from chain terminated DNA/DNA template/primer duplex at 100 uM; procedure, shortened: as §1
[25] = Binding affinity to HIV1 LAI reverse transcriptase M41L/L210W/T215Y/M184V/G333D mutant assessed as ATP-mediated excision of zidovudine-monophosphate terminated DNA/DNA template/primer duplex chain at 100 uM by gel shift mobility assay; parameters: species or system Human immunodeficiency virus 1; procedure, shortened: as §4
[26] = molecular target: T4, Human immunodeficiency virus type 1 reverse transcriptase; assay: Binding affinity to HIV1 LAI reverse transcriptase M41L/L210W/T215Y/M184V mutant
[27] = test system: Human immunodeficiency virus 1; assay: Ratio of Kpol to Kd for HIV1 LAI reverse transcriptase M41L/L210W/T215Y/M184V/G333D mutant
Procedure, shortened: (§5)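 Pre-steady-state rapid quench: 400 nM active-site RT and 40 nM ³²P-P20/T57 DNA T/P were preincubated in 50 mM Tris-HCl pH 7.5, 50 mM KCl, then mixed with nucleotide in the same buffer containing 20 mM MgCl₂. Quenched with 0.3 M EDTA from 10 ms to 30 min, run on urea-PAGE. kobs came from single-exponential fits; kpol and Kd came from a hyperbolic fit versus nucleotide concentration.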

[28] = test system: Human immunodeficiency virus type 1 reverse transcriptase (Human immunodeficiency virus 1), Q72547 [M41L,L210W,T215Y]; assay: Ratio of Kpol to Kd for HIV1 LAI reverse transcriptase M41L/L210W/T215Y mutant; procedure, shortened: as §5
[29] = Binding affinity to HIV1 LAI reverse transcriptase M41L/L210W/T215Y/M184V/G333D mutant; parameters: species or system Human immunodeficiency virus 1
[30] = molecular target: T3, Human immunodeficiency virus type 1 reverse transcriptase; assay: Binding affinity to HIV1 LAI reverse transcriptase M184V mutant
[31] = molecular target: T1, Human immunodeficiency virus type 1 reverse transcriptase; assay: Binding affinity to wild type HIV1 LAI reverse transcriptase
Procedure, shortened: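 Bacterially expressed, purified RT, corrected for active-site concentration, preincubated at 400 nM with 40 nM 5′-³²P-labelled 20-nt DNA primer annealed to a 57-nt DNA template in 50 mM Tris-HCl pH 7.5, 50 mM KCl. It was then rapid-quench mixed 1:1 with nucleotide in the same buffer plus 20 mM MgCl₂. EDTA quench at 10 ms–30 min; urea-PAGE. k_obs fitted single-exponential; K_d from hyperbolic k_obs-versus-concentration fit.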

[32] = test system: Human immunodeficiency virus type 1 reverse transcriptase (Human immunodeficiency virus 1), Q72547 [M184V]; assay: Ratio of Kpol to Kd for HIV1 LAI reverse transcriptase M184V mutant; procedure, shortened: as §5
[33] = test system: Human immunodeficiency virus type 1 reverse transcriptase (Human immunodeficiency virus 1), Q72547 [M41L,L210W,T215Y,M184V]; assay: Ratio of Kpol to Kd for HIV1 LAI reverse transcriptase M41L/L210W/T215Y/M184V mutant; procedure, shortened: as §5
[34] = molecular target: Human immunodeficiency virus type 1 reverse transcriptase (Human immunodeficiency virus 1) (UniProt Q72547); assay: Ratio of Kpol to Kd for wild type HIV1 LAI reverse transcriptase; procedure, shortened: as §5
[35] = molecular target: T2, Human immunodeficiency virus type 1 reverse transcriptase; assay: Binding affinity to HIV1 LAI reverse transcriptase M41L/L210W/T215Y mutant

**Q.** Which results are given for `Cc1cn([C@H]2C[C@H](N=[N+]=[N-])[C@@H](COP(=O)(O)O)O2)c(=O)[nH]c1=O` [AZIDOTHYMIDINE MONOPHOSPHATE]?
**A.** Activity [1]: Active; Activity [2]: inactive; Ratio [3]: 1; Activity [4]: Active; Kd [5]: 19.8 nM; Activity [6]: Active; Activity [7]: Active; Kd [8]: 22.3 nM; Ratio [9]: 3.8; Ratio [10]: 1.1; Kd [11]: 18.8 nM; Ratio [12]: 5; Activity [13]: Active; fold change (FC) [14]: 4; Activity [15]: Active; Ratio [16]: 1; Activity [17]: inactive; Kd [18]: 76.9 nM; Kd [19]: 20.5 nM; Ratio [20]: 2.3; fold change (FC) [21]: 4; Kd [22]: 98.4 nM; Activity [23]: Active; Activity [24]: Active; Kd [25]: 46.2 nM

**Q.** For `Nc1ccn([C@H]2C[C@H](O)[C@@H](COP(=O)(O)OP(=O)(O)OP(=O)(O)O)O2)c(=O)n1` [DEOXYCYTIDINE TRIPHOSPHATE], which Kd [26] is on record?
**A.** 2990 nM

**Q.** What about the Ratio [27] of the same compound?
**A.** 0.58

**Q.** What about the Ratio [28] of the same compound?
**A.** 1.06

**Q.** And the Kd [29]?
**A.** 2510 nM

**Q.** And the Kd [30]?
**A.** 2490 nM

**Q.** What about the Kd [31] of the same compound?
**A.** 1140 nM

**Q.** And the Ratio [32]?
**A.** 0.53

**Q.** And the Ratio [33]?
**A.** 0.44

**Q.** What about the Ratio [34] of the same compound?
**A.** 1.07

**Q.** And the Kd [35]?
**A.** 1230 nM

**Q.** For `Cc1cn([C@H]2C[C@H](O)[C@@H](COP(=O)(O)OP(=O)(O)OP(=O)(O)O)O2)c(=O)[nH]c1=O` [DEOXYTHYMIDINE_TRIPHOSPHATE], which Kd [26] is on record?
**A.** 2650 nM

**Q.** What about the Kd [29] of the same compound?
**A.** 2900 nM

**Q.** And the Kd [30]?
**A.** 2850 nM

**Q.** What about the Kd [31] of the same compound?
**A.** 2080 nM

**Q.** What about the Kd [35] of the same compound?
**A.** 1200 nM
